Laboratory results taken from ChEMBL document CHEMBL1914412, “Molecular modeling study and synthesis of novel dicationic flexible triaryl guanidines and imidamides as antiprotozoal agents” (Eur J Med Chem, 2011).

Tested on: L6
Experiment: Cytotoxicity against rat L6 cells after 72 hrs by alamar blue staining-based microplate fluorometric analysis
Format: cell-based
Details: L6, 72 h

| Structure (SMILES) | IC50 |
| --- | --- |
| N=C(N)Nc1ccc(Oc2cccc(Oc3ccc(NC(=N)N)cc3)c2)cc1 | 10600 nM |
| C/N=C(/N)Nc1ccc(Oc2ccc(Oc3ccc(N/C(N)=N/C)cc3)cc2)cc1.Cl.Cl | 57300 nM |
| CC(C)(C)c1ccc(C(=N)Nc2ccc(Oc3cccc(Oc4ccc(NC(=N)c5ccc(C(C)(C)C)cc5)cc4)c3)cc2)cc1 | 81400 nM |
| CC(C)(C)c1ccc(C(=N)Nc2ccc(Oc3ccc(Oc4ccc(NC(=N)c5ccc(C(C)(C)C)cc5)cc4)cc3)cc2)cc1 | 1500 nM |
| N=C(Nc1ccc(Oc2cccc(Oc3ccc(NC(=N)c4ccccc4)cc3)c2)cc1)c1ccccc1 | 900 nM |
| N=C(Nc1ccc(Oc2cccc(Oc3ccc(NC(=N)c4ccc(-c5ccccc5)cc4)cc3)c2)cc1)c1ccc(-c2ccccc2)cc1 | 9100 nM |
| N=C(Nc1ccc(Oc2ccc(Oc3ccc(NC(=N)C4CCCCC4)cc3)cc2)cc1)C1CCCCC1 | 3100 nM |
| N=C(N)Nc1ccc(Oc2ccc(Oc3ccc(NC(=N)N)cc3)cc2)cc1 | 11600 nM |
| C/N=C(\N)Nc1ccc(Oc2cccc(Oc3ccc(N/C(N)=N/C)cc3)c2)cc1.Cl.Cl | 45700 nM |
| CC(C)/N=C(\N)Nc1ccc(Oc2cccc(Oc3ccc(N/C(N)=N/C(C)C)cc3)c2)cc1.Cl.Cl | 82100 nM |
| N=C(Nc1ccc(Oc2cccc(Oc3ccc(NC(=N)C4CCCCC4)cc3)c2)cc1)C1CCCCC1 | 3900 nM |
| N=C(Nc1ccc(Oc2ccc(Oc3ccc(NC(=N)c4ccc(-c5ccccc5)cc4)cc3)cc2)cc1)c1ccc(-c2ccccc2)cc1 | > 120000 nM |
| N=C(Nc1ccc(Oc2ccc(Oc3ccc(NC(=N)c4ccccc4)cc3)cc2)cc1)c1ccccc1 | 2800 nM |
| CC(C)/N=C(\N)Nc1ccc(Oc2ccc(Oc3ccc(N/C(N)=N/C(C)C)cc3)cc2)cc1.Cl.Cl | 19600 nM |

Tested on: Nucleic Acid
Experiment: Binding affinity to poly(dA-dT) DNA assessed as change in melting temperature at compound/polynucleotide ratio 0.3 in MES10 buffer by spectrophotometry
Format: nucleic-acid assay
Details: not given

| ΔTm | Structure (SMILES) |
| --- | --- |
| 0 °C | CC(C)(C)c1ccc(C(=N)Nc2ccc(Oc3cccc(Oc4ccc(NC(=N)c5ccc(C(C)(C)C)cc5)cc4)c3)cc2)cc1 |
| 0 °C | CC(C)(C)c1ccc(C(=N)Nc2ccc(Oc3ccc(Oc4ccc(NC(=N)c5ccc(C(C)(C)C)cc5)cc4)cc3)cc2)cc1 |
| 2 °C | N=C(Nc1ccc(Oc2cccc(Oc3ccc(NC(=N)c4ccccc4)cc3)c2)cc1)c1ccccc1 |
| 0 °C | N=C(Nc1ccc(Oc2cccc(Oc3ccc(NC(=N)c4ccc(-c5ccccc5)cc4)cc3)c2)cc1)c1ccc(-c2ccccc2)cc1 |
| 2.1 °C | N=C(N)Nc1ccc(Oc2ccc(Oc3ccc(NC(=N)N)cc3)cc2)cc1 |
| 0.1 °C | N=C(Nc1ccc(Oc2ccc(Oc3ccc(NC(=N)c4ccc(-c5ccccc5)cc4)cc3)cc2)cc1)c1ccc(-c2ccccc2)cc1 |
| 5 °C | N=C(Nc1ccc(Oc2ccc(Oc3ccc(NC(=N)c4ccccc4)cc3)cc2)cc1)c1ccccc1 |

Further lines, the compound ahead of its results:

| Structure (SMILES) | ΔTm |
| --- | --- |
| N=C(N)Nc1ccc(Oc2cccc(Oc3ccc(NC(=N)N)cc3)c2)cc1 | 1.1 °C |
| C/N=C(/N)Nc1ccc(Oc2ccc(Oc3ccc(N/C(N)=N/C)cc3)cc2)cc1.Cl.Cl | 0.8 °C |
| N=C(Nc1ccc(Oc2ccc(Oc3ccc(NC(=N)C4CCCCC4)cc3)cc2)cc1)C1CCCCC1 | 2.1 °C |
| C/N=C(\N)Nc1ccc(Oc2cccc(Oc3ccc(N/C(N)=N/C)cc3)c2)cc1.Cl.Cl | 0.1 °C |
| CC(C)/N=C(\N)Nc1ccc(Oc2cccc(Oc3ccc(N/C(N)=N/C(C)C)cc3)c2)cc1.Cl.Cl | 0 °C |
| N=C(Nc1ccc(Oc2cccc(Oc3ccc(NC(=N)C4CCCCC4)cc3)c2)cc1)C1CCCCC1 | 0 °C |
| CC(C)/N=C(\N)Nc1ccc(Oc2ccc(Oc3ccc(N/C(N)=N/C(C)C)cc3)cc2)cc1.Cl.Cl | 0 °C |

Tested on: Trypanosoma brucei rhodesiense
Experiment: Antitrypanosomal activity against Trypanosoma brucei rhodesiense STIB900 after 72 hrs using alamar blue staining by microplate fluorometric analysis
Format: functional, organism-based
Details: STIB900, 72 h
Procedure, shortened: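 STIB 900 trypanosome suspension with serial drug dilutions, 37 °C, 5% CO₂, 72 h; Alamar Blue added and incubation continued 2–4 h. Two independent runs, each in duplicate.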

| IC50 | Structure (SMILES) |
| --- | --- |
| 2780 nM | CC(C)(C)c1ccc(C(=N)Nc2ccc(Oc3cccc(Oc4ccc(NC(=N)c5ccc(C(C)(C)C)cc5)cc4)c3)cc2)cc1 |
| 400 nM | CC(C)(C)c1ccc(C(=N)Nc2ccc(Oc3ccc(Oc4ccc(NC(=N)c5ccc(C(C)(C)C)cc5)cc4)cc3)cc2)cc1 |
| 1040 nM | N=C(Nc1ccc(Oc2cccc(Oc3ccc(NC(=N)c4ccccc4)cc3)c2)cc1)c1ccccc1 |
| 82300 nM | N=C(Nc1ccc(Oc2cccc(Oc3ccc(NC(=N)c4ccc(-c5ccccc5)cc4)cc3)c2)cc1)c1ccc(-c2ccccc2)cc1 |
| 151 nM | N=C(N)Nc1ccc(Oc2ccc(Oc3ccc(NC(=N)N)cc3)cc2)cc1 |
| 612 nM | N=C(Nc1ccc(Oc2ccc(Oc3ccc(NC(=N)c4ccc(-c5ccccc5)cc4)cc3)cc2)cc1)c1ccc(-c2ccccc2)cc1 |
| 863 nM | N=C(Nc1ccc(Oc2ccc(Oc3ccc(NC(=N)c4ccccc4)cc3)cc2)cc1)c1ccccc1 |

The next lines start with the compound.

| Structure (SMILES) | IC50 |
| --- | --- |
| N=C(N)Nc1ccc(Oc2cccc(Oc3ccc(NC(=N)N)cc3)c2)cc1 | 171 nM |
| C/N=C(/N)Nc1ccc(Oc2ccc(Oc3ccc(N/C(N)=N/C)cc3)cc2)cc1.Cl.Cl | 155 nM |
| N=C(Nc1ccc(Oc2ccc(Oc3ccc(NC(=N)C4CCCCC4)cc3)cc2)cc1)C1CCCCC1 | 427 nM |
| C/N=C(\N)Nc1ccc(Oc2cccc(Oc3ccc(N/C(N)=N/C)cc3)c2)cc1.Cl.Cl | 318 nM |
| CC(C)/N=C(\N)Nc1ccc(Oc2cccc(Oc3ccc(N/C(N)=N/C(C)C)cc3)c2)cc1.Cl.Cl | 155 nM |
| N=C(Nc1ccc(Oc2cccc(Oc3ccc(NC(=N)C4CCCCC4)cc3)c2)cc1)C1CCCCC1 | 395 nM |
| CC(C)/N=C(\N)Nc1ccc(Oc2ccc(Oc3ccc(N/C(N)=N/C(C)C)cc3)cc2)cc1.Cl.Cl | 160 nM |

Tested on: Plasmodium falciparum
Experiment: Antiplasmodial activity against Plasmodium falciparum K1 infected in human red blood cells assessed as [3H]hypoxanthine incorporation after 48 hrs by liquid scintillation counting
Format: functional, organism-based
Details: not given

| IC50 | Structure (SMILES) |
| --- | --- |
| 627 nM | CC(C)(C)c1ccc(C(=N)Nc2ccc(Oc3cccc(Oc4ccc(NC(=N)c5ccc(C(C)(C)C)cc5)cc4)c3)cc2)cc1 |
| 60 nM | CC(C)(C)c1ccc(C(=N)Nc2ccc(Oc3ccc(Oc4ccc(NC(=N)c5ccc(C(C)(C)C)cc5)cc4)cc3)cc2)cc1 |
| 251 nM | N=C(Nc1ccc(Oc2cccc(Oc3ccc(NC(=N)c4ccccc4)cc3)c2)cc1)c1ccccc1 |
| 4700 nM | N=C(Nc1ccc(Oc2cccc(Oc3ccc(NC(=N)c4ccc(-c5ccccc5)cc4)cc3)c2)cc1)c1ccc(-c2ccccc2)cc1 |
| 26.5 nM | N=C(N)Nc1ccc(Oc2ccc(Oc3ccc(NC(=N)N)cc3)cc2)cc1 |
| 63.3 nM | N=C(Nc1ccc(Oc2ccc(Oc3ccc(NC(=N)c4ccc(-c5ccccc5)cc4)cc3)cc2)cc1)c1ccc(-c2ccccc2)cc1 |
| 71.5 nM | N=C(Nc1ccc(Oc2ccc(Oc3ccc(NC(=N)c4ccccc4)cc3)cc2)cc1)c1ccccc1 |

The remaining lines, values behind:

| Structure (SMILES) | IC50 |
| --- | --- |
| N=C(N)Nc1ccc(Oc2cccc(Oc3ccc(NC(=N)N)cc3)c2)cc1 | 27 nM |
| C/N=C(/N)Nc1ccc(Oc2ccc(Oc3ccc(N/C(N)=N/C)cc3)cc2)cc1.Cl.Cl | 14.1 nM |
| N=C(Nc1ccc(Oc2ccc(Oc3ccc(NC(=N)C4CCCCC4)cc3)cc2)cc1)C1CCCCC1 | 259 nM |
| C/N=C(\N)Nc1ccc(Oc2cccc(Oc3ccc(N/C(N)=N/C)cc3)c2)cc1.Cl.Cl | 21.5 nM |
| CC(C)/N=C(\N)Nc1ccc(Oc2cccc(Oc3ccc(N/C(N)=N/C(C)C)cc3)c2)cc1.Cl.Cl | 38.2 nM |
| N=C(Nc1ccc(Oc2cccc(Oc3ccc(NC(=N)C4CCCCC4)cc3)c2)cc1)C1CCCCC1 | 307 nM |
| CC(C)/N=C(\N)Nc1ccc(Oc2ccc(Oc3ccc(N/C(N)=N/C(C)C)cc3)cc2)cc1.Cl.Cl | 17.2 nM |

Tested on: not listed separately
Experiment: Selectivity index, ratio of IC50 for Trypanosoma brucei rhodesiense STIB900 to IC50 for Plasmodium falciparum K1
Format: functional
Details: not given

| Structure (SMILES) | Ratio IC50 |
| --- | --- |
| N=C(N)Nc1ccc(Oc2cccc(Oc3ccc(NC(=N)N)cc3)c2)cc1 | 6.3 |
| C/N=C(/N)Nc1ccc(Oc2ccc(Oc3ccc(N/C(N)=N/C)cc3)cc2)cc1.Cl.Cl | 11 |
| CC(C)(C)c1ccc(C(=N)Nc2ccc(Oc3cccc(Oc4ccc(NC(=N)c5ccc(C(C)(C)C)cc5)cc4)c3)cc2)cc1 | 4.4 |
| CC(C)(C)c1ccc(C(=N)Nc2ccc(Oc3ccc(Oc4ccc(NC(=N)c5ccc(C(C)(C)C)cc5)cc4)cc3)cc2)cc1 | 6.7 |
| N=C(Nc1ccc(Oc2cccc(Oc3ccc(NC(=N)c4ccccc4)cc3)c2)cc1)c1ccccc1 | 4.2 |
| N=C(Nc1ccc(Oc2cccc(Oc3ccc(NC(=N)c4ccc(-c5ccccc5)cc4)cc3)c2)cc1)c1ccc(-c2ccccc2)cc1 | 17 |
| N=C(Nc1ccc(Oc2ccc(Oc3ccc(NC(=N)C4CCCCC4)cc3)cc2)cc1)C1CCCCC1 | 1.6 |
| N=C(N)Nc1ccc(Oc2ccc(Oc3ccc(NC(=N)N)cc3)cc2)cc1 | 5.7 |
| C/N=C(\N)Nc1ccc(Oc2cccc(Oc3ccc(N/C(N)=N/C)cc3)c2)cc1.Cl.Cl | 14.8 |
| CC(C)/N=C(\N)Nc1ccc(Oc2cccc(Oc3ccc(N/C(N)=N/C(C)C)cc3)c2)cc1.Cl.Cl | 4.1 |
| N=C(Nc1ccc(Oc2cccc(Oc3ccc(NC(=N)C4CCCCC4)cc3)c2)cc1)C1CCCCC1 | 1.3 |
| N=C(Nc1ccc(Oc2ccc(Oc3ccc(NC(=N)c4ccc(-c5ccccc5)cc4)cc3)cc2)cc1)c1ccc(-c2ccccc2)cc1 | 9.6 |
| N=C(Nc1ccc(Oc2ccc(Oc3ccc(NC(=N)c4ccccc4)cc3)cc2)cc1)c1ccccc1 | 12.1 |
| CC(C)/N=C(\N)Nc1ccc(Oc2ccc(Oc3ccc(N/C(N)=N/C(C)C)cc3)cc2)cc1.Cl.Cl | 9.3 |

Tested on: not listed separately
Experiment: Ratio of IC50 for compound to IC50 for pentamidine for rat L6 cells
Format: cell-based
Details: read-out: Ratio IC50

| Structure (SMILES) | selectivity ratio |
| --- | --- |
| N=C(N)Nc1ccc(Oc2cccc(Oc3ccc(NC(=N)N)cc3)c2)cc1 | 5 |
| C/N=C(/N)Nc1ccc(Oc2ccc(Oc3ccc(N/C(N)=N/C)cc3)cc2)cc1.Cl.Cl | 27 |
| CC(C)(C)c1ccc(C(=N)Nc2ccc(Oc3cccc(Oc4ccc(NC(=N)c5ccc(C(C)(C)C)cc5)cc4)c3)cc2)cc1 | 39 |
| CC(C)(C)c1ccc(C(=N)Nc2ccc(Oc3ccc(Oc4ccc(NC(=N)c5ccc(C(C)(C)C)cc5)cc4)cc3)cc2)cc1 | 0.71 |
| N=C(Nc1ccc(Oc2cccc(Oc3ccc(NC(=N)c4ccccc4)cc3)c2)cc1)c1ccccc1 | 0.43 |
| N=C(Nc1ccc(Oc2cccc(Oc3ccc(NC(=N)c4ccc(-c5ccccc5)cc4)cc3)c2)cc1)c1ccc(-c2ccccc2)cc1 | 4.3 |
| N=C(Nc1ccc(Oc2ccc(Oc3ccc(NC(=N)C4CCCCC4)cc3)cc2)cc1)C1CCCCC1 | 1.5 |
| N=C(N)Nc1ccc(Oc2ccc(Oc3ccc(NC(=N)N)cc3)cc2)cc1 | 5.5 |
| C/N=C(\N)Nc1ccc(Oc2cccc(Oc3ccc(N/C(N)=N/C)cc3)c2)cc1.Cl.Cl | 22 |
| CC(C)/N=C(\N)Nc1ccc(Oc2cccc(Oc3ccc(N/C(N)=N/C(C)C)cc3)c2)cc1.Cl.Cl | 39 |
| N=C(Nc1ccc(Oc2cccc(Oc3ccc(NC(=N)C4CCCCC4)cc3)c2)cc1)C1CCCCC1 | 1.9 |
| N=C(Nc1ccc(Oc2ccc(Oc3ccc(NC(=N)c4ccc(-c5ccccc5)cc4)cc3)cc2)cc1)c1ccc(-c2ccccc2)cc1 | 60 |
| N=C(Nc1ccc(Oc2ccc(Oc3ccc(NC(=N)c4ccccc4)cc3)cc2)cc1)c1ccccc1 | 1.3 |
| CC(C)/N=C(\N)Nc1ccc(Oc2ccc(Oc3ccc(N/C(N)=N/C(C)C)cc3)cc2)cc1.Cl.Cl | 9.3 |

Tested on: Plasmodium falciparum
Experiment: Ratio of IC50 for pentamidine to IC50 for compound for Plasmodium falciparum K1
Format: functional
Details: not given

| Structure (SMILES) | Ratio IC50 |
| --- | --- |
| C/N=C(/N)Nc1ccc(Oc2ccc(Oc3ccc(N/C(N)=N/C)cc3)cc2)cc1.Cl.Cl | 3.3 |
| C/N=C(\N)Nc1ccc(Oc2cccc(Oc3ccc(N/C(N)=N/C)cc3)c2)cc1.Cl.Cl | 2.2 |
| CC(C)/N=C(\N)Nc1ccc(Oc2cccc(Oc3ccc(N/C(N)=N/C(C)C)cc3)c2)cc1.Cl.Cl | 1.2 |
| CC(C)/N=C(\N)Nc1ccc(Oc2ccc(Oc3ccc(N/C(N)=N/C(C)C)cc3)cc2)cc1.Cl.Cl | 2.7 |
